The text below walks through data of ChEMBL document CHEMBL1145471, “Small molecule regulators of autophagy identified by an image-based high-throughput screen” (Proc Natl Acad Sci U S A, 2007).

For test [1], the system named is H4. As to the kind of experiment: Increase in light chain 3-GFP+ autophagosome vesicle area per cell in human H4 cells at 3.9 uM after 24 hrs by high throughput fluorescence microscopy relative to control. It counts as functional. The gist of the method:
(§1)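 H4 cells stably expressing LC3-GFP, seeded in 96-well plates and exposed to compound for 24 h; fixed in 4% paraformaldehyde, nuclei stained with 3 μg/ml DAPI. Automated fluorescence microscopy scored number, size and intensity of LC3-GFP spots; values expressed relative to DMSO-treated wells, rapamycin positive control. Triplicate wells, mean ± SD; experiments repeated three times.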

Test [2] concerns H4. As to the kind of experiment: Increase in light chain 3-GFP+ autophagosome vesicle intensity per cell in human H4 cells at 3.9 uM after 24 hrs by high throughput fluorescence microscopy relative to control. Format: functional. The essentials:
as §1

For test [3], the system named is H4. Kind of test: Increase in long-lived protein degradation in human H4 cells after 2 hrs relative to control. Format: functional. The arrangement: concentration or dose not given beside the values.
The subject of test [4] is H4. Kind of test: Increase in long-lived protein degradation in human H4 cells after 24 hrs relative to control. Format: functional. On the set-up: concentration or dose not given beside the values.
Test [5] concerns H4. As to the kind of experiment: Increase in long-lived protein degradation in human H4 cells after 4 hrs relative to control. On the set-up: concentration or dose not given beside the values. It counts as functional.
Test [6] relates to H4. As to the kind of experiment: Induction of light chain 3-GFP level in human H4 cells at 3.9 uM after 24 hrs by high throughput fluorescence microscopy relative to control. It counts as functional. The essentials:
(§2)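 H4 cells stably expressing LC3-GFP, kept in DMEM/10% FBS at 37°C, 5% CO2, were seeded in 96-well plates and exposed to compound for 24 h. Cells were then fixed in 4% paraformaldehyde and stained with 3 μg/ml DAPI. Automated fluorescence microscopy scored the number, size and intensity of LC3-GFP spots. Values are percent of DMSO wells, in triplicate, mean ± SD. Rapamycin served as positive control.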

For test [7], the system named is H4. Kind of test: Increase in FYVE-RFP+ vesicle intensity per cell in human H4 cells after 4 hrs relative to control. Format: functional. The arrangement: concentration or dose not given beside the values. The essentials: (§3)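 H4 cells stably expressing FYVE-RFP (H4-FYVE), grown in DMEM with 10% FBS, penicillin/streptomycin and 2 mM L-glutamine at 37°C, 5% CO2, seeded in 96-well plates and exposed to compound. Fixed in 4% paraformaldehyde, nuclei stained with 3 μg/ml DAPI, FYVE-RFP+ vesicles quantified by high-throughput fluorescence microscopy against DMSO control. Triplicate wells, mean ± SD.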

Test [8] deals with H4. Kind of test: Increase in FYVE-RFP+ vesicle intensity per cell in human H4 cells after 2 hrs relative to control. Format: functional. On the set-up: concentration or dose not given beside the values. The essentials: as §3
Test [9] relates to H4. As to the kind of experiment: Increase in light chain 3-GFP+ autophagosome vesicle number per cell in human H4 cells at 3.9 uM after 24 hrs by high throughput fluorescence microscopy relative to control. Format: functional. The essentials:
as §2

In test [10] the test system is H4. As to the kind of experiment: Increase in ratio of light chain 3 subunit 2 to light chain 3 subunit 1 in human H4 cells at 3.9 uM after 4 hrs by Western blot. It counts as functional, cell-based. The gist of the method: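 H4 cells were treated with each compound for 4 h, then lysed. Lysates were immunoblotted with anti-LC3 antibody, with actin as loading control. LC3II and LC3I bands were compared as an LC3II/LC3I ratio.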

Test [11] concerns H4. As to the kind of experiment: Increase in long-lived protein degradation in human H4 cells after 1 hr relative to control. Format: functional. The arrangement: concentration or dose not given beside the values.
Test [12] deals with H4. Kind of test: Increase in FYVE-RFP+ vesicle intensity per cell in human H4 cells after 8 hrs relative to control. It counts as functional. On the set-up: concentration or dose not given beside the values. The essentials: as §3
Test [13] has as its system H4. Kind of test: Reduction of poly(Q) level in human H4 cells expressing EGFP-Q79-HA after 24 hrs. It counts as functional, cell-based. The essentials:
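H4 cells were transiently transfected with an EGFP-Q79-HA expression vector. The medium was replaced 6 h after transfection and compounds were added. Poly(Q) was detected with anti-HA antibody.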

Test [14] addresses T1, Serine/threonine-protein kinase mTOR (Homo sapiens, UniProt P42345). As to the kind of experiment: Effect on mTOR phosphorylation in human H4 cells at 3.9 uM after 4 hrs. Format: cell-based. The essentials:
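H4 cells exposed to compound for 4 h. Lysates analysed by Western blot with anti-phospho and anti-total mTOR antibodies, with actin as loading control. Rapamycin served as reference.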

Test [15] relates to H4. As to the kind of experiment: Increase in light chain 3-GFP+ autophagosome vesicle number per cell in human H4 cells at 4.5 uM after 24 hrs by high throughput fluorescence microscopy relative to control. It counts as functional. The essentials: (§4)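 H4 cells stably expressing LC3-GFP were grown in DMEM with 10% FBS and 2 mM L-glutamine at 37°C, 5% CO2. They were exposed to each compound for 24 h, with DMSO as negative and rapamycin as positive control. Cells were then fixed in 4% paraformaldehyde and stained with 3 μg/ml DAPI. High-throughput fluorescence imaging scored LC3-GFP spot number, size and intensity, expressed relative to DMSO. Mean ± SD of triplicates; experiments repeated three times.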

Test [16] has as its system H4. Kind of test: Increase in light chain 3-GFP+ autophagosome vesicle area per cell in human H4 cells at 4.5 uM after 24 hrs by high throughput fluorescence microscopy relative to control. It counts as functional. The gist of the method:
(§5)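 H4 cells stably expressing LC3-GFP, seeded in 96-well plates and exposed to compound for 24 h; screening concentrations were 3–12 μM, with rapamycin 0.22 μM and bafilomycin A1 0.40 μM. Cells fixed in 4% paraformaldehyde and stained with 3 μg/ml DAPI. Number, size and intensity of LC3-GFP spots measured by high-throughput fluorescence microscopy and expressed as percent of DMSO-treated wells. Rapamycin was the positive control. Triplicate wells, mean ± SD; experiments repeated three times.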

The test system of test [17] is H4. As to the kind of experiment: Decrease in FYVE-RFP+ vesicle intensity per cell in human H4 cells after 2 hrs relative to control. On the set-up: concentration or dose not given beside the values. Format: functional. The gist of the method: as §3
Test [18] concerns H4. As to the kind of experiment: Decrease in FYVE-RFP+ vesicle intensity per cell in human H4 cells after 8 hrs relative to control. Format: functional. The arrangement: concentration or dose not given beside the values. The gist of the method: as §3
Test [19] has as its system H4. Kind of test: Increase in light chain 3-GFP+ autophagosome vesicle intensity per cell in human H4 cells at 4.5 uM after 24 hrs by high throughput fluorescence microscopy relative to control. It counts as functional. The essentials:
as §4

For test [20], the system named is H4. Kind of test: Induction of light chain 3-GFP level in human H4 cells at 4.5 uM after 24 hrs by high throughput fluorescence microscopy relative to control. It counts as functional. The essentials:
(§6)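 H4 cells stably expressing LC3-GFP, grown in DMEM with 10% FBS, penicillin/streptomycin and 2 mM L-glutamine at 37°C, 5% CO2. Cells were seeded in 96-well plates and exposed to library compounds at 3–12 μM for 24 h, then fixed in 4% paraformaldehyde and stained with 3 μg/ml DAPI. LC3-GFP spot number, size and intensity were measured by high-throughput fluorescence microscopy and expressed relative to DMSO. Triplicates, mean ± SD.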

In test [21] the test system is H4. As to the kind of experiment: Decrease in FYVE-RFP+ vesicle intensity per cell in human H4 cells after 4 hrs relative to control. Format: functional. The arrangement: concentration or dose not given beside the values. The essentials: as §3
For test [22], the system named is H4. As to the kind of experiment: Effect on FYVE-RFP+ vesicle intensity per cell in human H4 cells after 4 hrs relative to control. Format: functional. On the set-up: concentration or dose not given beside the values. The gist of the method: as §3
In test [23] the target is T1, Serine/threonine-protein kinase mTOR. As to the kind of experiment: Effect on mTOR phosphorylation in human H4 cells at 5.4 uM after 4 hrs. Format: cell-based. The gist of the method:
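H4 cells treated with compound for 4 h; lysates analysed by Western blot using anti-phospho/non-phospho mTOR antibody, with actin as loading control; rapamycin used for comparison. Cells grown in DMEM with 10% FBS, penicillin/streptomycin, 2 mM L-glutamine at 37°C, 5% CO2.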

Test [24] has as its system H4. As to the kind of experiment: Increase in light chain 3-GFP+ autophagosome vesicle area per cell in human H4 cells at 5.4 uM after 24 hrs by high throughput fluorescence microscopy relative to control. It counts as functional. The essentials:
as §1

Test [25] concerns H4. Kind of test: Increase in light chain 3-GFP+ autophagosome vesicle intensity per cell in human H4 cells at 5.4 uM after 24 hrs by high throughput fluorescence microscopy relative to control. It counts as functional. The essentials: as §1
For test [26], the system named is H4. Kind of test: Effect on FYVE-RFP+ vesicle intensity per cell in human H4 cells after 8 hrs relative to control. It counts as functional. The arrangement: concentration or dose not given beside the values. The essentials:
as §3

For test [27], the system named is H4. Kind of test: Effect on FYVE-RFP+ vesicle intensity per cell in human H4 cells after 2 hrs relative to control. It counts as functional. The arrangement: concentration or dose not given beside the values. The gist of the method: as §3
In test [28] the test system is H4. As to the kind of experiment: Induction of light chain 3-GFP level in human H4 cells at 5.4 uM after 24 hrs by high throughput fluorescence microscopy relative to control. Format: functional. The gist of the method:
as §2

Test [29] concerns H4. As to the kind of experiment: Increase in ratio of light chain 3 subunit 2 to light chain 3 subunit 1 in human H4 cells at 5.4 uM after 4 hrs by Western blot. It counts as functional, cell-based. The essentials: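 H4 cells were exposed to compound for 4 h, then lysed. Lysates were blotted with anti-LC3 antibody, with actin as loading control, and the LC3II/LC3I band ratio was taken.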
For orientation: A western blot detects proteins with antibodies after separation by electrophoresis.

For test [30], the system named is H4. As to the kind of experiment: Increase in light chain 3-GFP+ autophagosome vesicle number per cell in human H4 cells at 5.4 uM after 24 hrs by high throughput fluorescence microscopy relative to control. It counts as functional. The gist of the method:
as §2

Test [31] relates to H4. Kind of test: Induction of light chain 3-GFP level in human H4 cells at 4.3 uM after 24 hrs by high throughput fluorescence microscopy relative to control. It counts as functional. The gist of the method: as §6
For test [32], the system named is H4. As to the kind of experiment: Increase in light chain 3-GFP+ autophagosome vesicle number per cell in human H4 cells at 4.3 uM after 24 hrs by high throughput fluorescence microscopy relative to control. Format: functional. The essentials: as §4
Test [33] has as its system H4. As to the kind of experiment: Increase in light chain 3-GFP+ autophagosome vesicle intensity per cell in human H4 cells at 4.3 uM after 24 hrs by high throughput fluorescence microscopy relative to control. Format: functional. The essentials: as §4
Test [34] relates to H4. Kind of test: Increase in light chain 3-GFP+ autophagosome vesicle area per cell in human H4 cells at 4.3 uM after 24 hrs by high throughput fluorescence microscopy relative to control. It counts as functional. The gist of the method: as §5

The source made the active and inactive calls. The calls are words filed in the database; no cut-off is given here.

Turning to `COC(=O)C1=C(C)NC(C)=C(C(=O)OCCCN2CCC(c3ccccc3)(c3ccccc3)CC2)[C@H]1c1cccc([N+](=O)[O-])c1` [NIGULDIPINE], the Activity with H4 [1] stood at 405.33%; with H4 [2], 777.92%; in the test on H4 [3] it was 107.42%; with H4 [4], 117.85%; with H4 [5], 105.68%; with H4 [6], 132.78%. Further, the Activity in the test with H4 [7] was 148.26%; in the test with H4 [8], 147.18%; in the test with H4 [9], 282.89%; with H4 [11] it was 71.65%; in the test with H4 [12], 125.53%; with H4 [13], “Dose-dependent effect”. The outcome with H4 [10] was Active. Moreover, the result in test [14] was inactive.
Turning to `COC1=C2C[C@@H](C)C[C@H](OC)[C@H](O)[C@@H](C)/C=C(\C)[C@H](OC(N)=O)[C@@H](OC)/C=C\C=C(/C)C(=O)NC(=CC1=O)C2=O` [GELDANAMYCIN], the Activity in the test with H4 [3] is reported as 74.67%; in the test on H4 [15], 313.52%; in the test on H4 [4], 72.93%; with H4 [5], 87.795%; in the test on H4 [16] it was 398.91%; in the test with H4 [17] it was 35.18%. In addition, the Activity in the test with H4 [18] is on record as 39.26%; in the test with H4 [19], 546.8%; in the test on H4 [11], 87.25%; with H4 [20], 81.41%; in the test with H4 [21], 41.33%.
Regarding `O=c1[nH]c2ccccc2n1C1CCN(CCCC(c2ccc(F)cc2)c2ccc(F)cc2)CC1` [PIMOZIDE], the Activity stood at 103.96% with H4 [22]; 155.8% in the test with H4 [3]; 162.47% in the test on H4 [4]; 152.01% in the test on H4 [5]; 290.43% in the test on H4 [24]; 447.75% with H4 [25]. The Activity in the test with H4 [26] is 73.64%; in the test on H4 [27], 94.42%; in the test on H4 [28] it was 127.14%; with H4 [11] it was 129.13%; in the test on H4 [13], “Dose-dependent effect”; with H4 [30], 218.96%. In [23], the outcome was inactive. Also, the outcome with H4 [29] was Active.
Take `COc1cc([C@@H]2c3cc4c(cc3[C@@H](O[C@@H]3O[C@@H]5CO[C@@H](C)O[C@H]5[C@H](O)[C@H]3O)[C@H]3COC(=O)[C@H]23)OCO4)cc(OC)c1O` [ETOPOSIDE]: the Activity with H4 [31] is reported as 48.17%; with H4 [32], 275.6%; in the test with H4 [33], 335.9%; in the test with H4 [34], 306.93%.
